Data from ChEMBL document CHEMBL1255440, “An antimicrobial peptide that targets DNA repair intermediates in vitro inhibits Salmonella growth within murine macrophages” (Antimicrob Agents Chemother, 2010).
Values after ≈ are worked out from the molar mass of the structure shown.

Tests used:
Salmonella typhimurium [1] = experiment: Antibacterial activity against 10 MOI Salmonella enterica subsp. enterica serovar Typhimurium G785 transfected with SOS-inducible beta-galactosidase reporter infected in mouse J774A1 cells assessed as SOS induction at 100 uM after 4 hrs postinfection; type: functional, J774.A1
Summary of the method: (§1)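 J774A.1 cells infected at MOI 10 with sulA promoter-lacZ reporter strain G785 using the gentamicin-protection protocol, treated with peptide (DMSO vehicle controls) plus 15 μg/ml gentamicin for 4 or 24 h. Released bacteria were plated for colony counts in parallel, and were incubated with 33 μM C12FDG (with 0.2 mM EDTA) in LB for 2 h at 37°C. Flow cytometry gave % fluorescein-positive among LPS-antibody-positive particles; Wilcoxon exact test.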

Salmonella typhimurium [2] = experiment: Antibacterial activity against 10 MOI Salmonella enterica subsp. enterica serovar Typhimurium G785 transfected with SOS-inducible beta-galactosidase reporter infected in mouse J774A1 cells assessed as bacterial number at 50 uM after 24 hrs postinfection; type: functional, J774.A1; summary of the method: as §1
Salmonella typhimurium [3] = experiment: Antibacterial activity against 10 MOI Salmonella enterica subsp. enterica serovar Typhimurium G785 transfected with SOS-inducible beta-galactosidase reporter infected in mouse J774A1 cells assessed as SOS induction at 100 uM after 24 hrs postinfection; type: functional, J774.A1; summary of the method: as §1
Salmonella typhimurium [4] = experiment: Antibacterial activity against 10 MOI Salmonella enterica subsp. enterica serovar Typhimurium G785 transfected with SOS-inducible beta-galactosidase reporter infected in mouse J774A1 cells assessed as SOS induction at 150 uM after 24 hrs postinfection; type: functional, J774.A1; summary of the method: as §1
[5] = Cytotoxicity against mouse peritoneal macrophages assessed as increase in metabolic activity at 150 uM after 24 hrs by MTT assay; type: ADME, cell-based; settings: peritoneal macrophage cell
Summary of the method: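 Cells seeded at 40,000/well in 96-well plates, overnight 37°C 5% CO2, then treated 24 h in fresh DMEM. MTT (4 mg/ml stock in PBS) added for up to 3 h. Formazan solubilized overnight at 37°C in SDS/dimethylformamide/acid lysis buffer, OD read at 575 nm. Paired t tests.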

[6] = Cytotoxicity against mouse J774A1 cells assessed as live cells at 100 uM by calcein AM assay; type: cell-based, J774.A1; settings: read-out: Activity
Summary of the method: (§2)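 Cells seeded at 300,000/well and allowed to adhere, then given fresh DMEM with or without peptide for 24 h. Cells trypsinized, stained with a mammalian Live/Dead viability/cytotoxicity kit and analyzed by flow cytometry. Wilcoxon exact test.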

J774.A1 [7] = experiment: Cytotoxicity against mouse J774A1 cells assessed as dead cells at 50 uM by propidium iodide assay; type: cell-based; settings: j774.a1, 50 µM; summary of the method: as §2
[8] = Cytotoxicity against mouse peritoneal macrophages assessed as live cells at 50 uM by calcein AM assay; type: cell-based, Peritoneal macrophage cell; settings: read-out: Activity; summary of the method: as §2
[9] = Cytotoxicity against mouse peritoneal macrophages assessed as live cells at 100 uM by calcein AM assay; type: cell-based, Peritoneal macrophage cell; settings: read-out: Activity; summary of the method: as §2
[10] = Cytotoxicity against mouse peritoneal macrophages assessed as live cells at 150 uM by calcein AM assay; type: cell-based, Peritoneal macrophage cell; settings: read-out: Activity; summary of the method: as §2
J774.A1 [11] = experiment: Drug uptake in mouse J774A1 cells assessed as total peptide concentration at 100 uM after 5 hrs at 37 degC by HPLC analysis; type: ADME, cell-based; settings: j774.a1, 5 h
Summary of the method: (§3)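 J774A.1 cells were incubated with unlabeled peptide for 5 or 24 h at 37°C or 4°C, washed in ice-cold PBS and lysed with NP-40 buffer. Lysates were run on reverse-phase HPLC with an acetonitrile/0.1% TFA gradient and A280 fractions. Monomer (~17.5 min) and dimer (~17.75 min) peak areas were compared against a standard curve. Intracellular mM was calculated using 300,000 cells and 1 pl/cell, with concentration expressed as monomer mass.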

J774.A1 [12] = experiment: Drug uptake in mouse J774A1 cells assessed as dimer to monomer peptide ratio at 150 uM after 24 hrs at 37 degC by HPLC analysis; type: ADME, cell-based; settings: j774.a1, 24 h; summary of the method: as §3
J774.A1 [13] = experiment: Drug uptake in mouse J774A1 cells assessed as total peptide concentration at 50 uM after 24 hrs at 37 degC by HPLC analysis; type: ADME, cell-based; settings: j774.a1, 24 h
Summary of the method: (§4)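 J774A.1 cells were seeded at 300,000 per well and allowed to adhere for 24 h at 37°C in 5% CO2. Medium was replaced with DMEM containing unlabeled peptide, and cells were held at 37°C or 4°C. After three washes in ice-cold PBS, cells were lysed in NP-40 buffer and debris spun out. Reverse-phase HPLC was read at 280 nm. Peaks at 17.5 and 17.75 min were integrated against a standard curve. Intracellular mM was calculated from 300,000 cells at 1 pl each, using monomer mass.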

J774.A1 [14] = experiment: Drug uptake in mouse J774A1 cells at 1 uM after 4 hrs by confocal laser microscopy; type: ADME, cell-based; settings: j774.a1, 4 h
Summary of the method: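 Cells were seeded at 200,000 per chamber-slide well and left to adhere overnight at 37°C. They were then exposed in DMEM to peptide carrying an N-terminal rhodamine label, at 37°C or, where stated, 4°C. Cells were washed three times in PBS, fixed in 4% paraformaldehyde for 30 min, and mounted in antifade. Optical slices near the cell centre were imaged by confocal laser microscopy.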

Salmonella typhimurium [15] = experiment: Antibacterial activity against Salmonella enterica subsp. enterica serovar Typhimurium SDT1416; type: functional
Summary of the method: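 MIC by NCCLS broth microdilution against GFP-expressing strain SDT1416.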

J774.A1 [16] = experiment: Drug uptake in mouse J774A1 cells assessed as total peptide concentration at 150 uM after 5 hrs at 37 degC by HPLC analysis; type: ADME, cell-based; settings: j774.a1, 5 h; summary of the method: as §4
J774.A1 [17] = experiment: Drug uptake in mouse J774A1 cells assessed as total peptide concentration at 150 uM after 5 hrs at 4 degC by HPLC analysis; type: ADME, cell-based; settings: j774.a1, 5 h; summary of the method: as §4
J774.A1 [18] = experiment: Drug uptake in mouse J774A1 cells assessed as dimer to monomer peptide ratio at 100 uM after 5 hrs at 4 degC by HPLC analysis; type: ADME, cell-based; settings: j774.a1, 5 h; summary of the method: as §3
J774.A1 [19] = experiment: Drug uptake in mouse J774A1 cells assessed as dimer to monomer peptide ratio at 150 uM after 5 hrs at 4 degC by HPLC analysis; type: ADME, cell-based; settings: j774.a1, 5 h; summary of the method: as §3
Salmonella typhimurium [20] = experiment: Antibacterial activity against 1 MOI Salmonella enterica subsp. enterica serovar Typhimurium infected in mouse J774A1 cells assessed as fold reduction in bacterial growth at 100 uM after 12 hrs; type: functional, J774.A1
Salmonella typhimurium [21] = experiment: Antibacterial activity against 1 MOI Salmonella enterica subsp. enterica serovar Typhimurium infected in mouse J774A1 cells assessed as reduction in bacterial growth after 24 hrs; type: functional, organism-based; settings: J774.A1
Summary of the method: (§5)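 J774A.1 cells or thioglycolate-elicited BALB/c peritoneal macrophages seeded at 200,000/well, overnight 37°C 5% CO2; infected with GFP strain SDT1416, 1 h invasion, washed, 1 h in DMEM with 15 μg/ml gentamicin. Then fresh DMEM plus 15 μg/ml gentamicin with or without peptide (DMSO vehicle) for 24 h at 37°C; macrophages lysed with 1% Triton X-100, plated on LB agar for CFU.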

Salmonella typhimurium [22] = experiment: Antibacterial activity against 1 MOI Salmonella enterica subsp. enterica serovar Typhimurium infected in mouse peritoneal macrophages assessed as reduction in bacterial growth at 100 uM after 24 hrs; type: functional; parameters: scale not given: the % may be the effect or the level left; summary of the method: as §5
J774.A1 [23] = experiment: Drug uptake in mouse J774A.1 cells assessed as total peptide concentration at 150 uM after 24 hrs at 4 degC by HPLC analysis; settings: J774A.1, 24 h
J774.A1 [24] = experiment: Drug uptake in mouse J774A.1 cells assessed as dimer to monomer peptide ratio at 100 uM after 24 hrs at 4 degC by HPLC analysis; settings: J774A.1, 24 h

Drug uptake (J774.A1 [11]): 8 mM
Ratio (J774.A1 [12]): 12.5
Drug uptake (J774.A1 [13]): 1.4 mM
Drug uptake (J774.A1 [14]): Active
MIC (Salmonella typhimurium [15]): 64 µM (≈ 62 µg/mL)
Drug uptake (J774.A1 [16]): 28.9 mM
Drug uptake (J774.A1 [17]): 15.8 mM
Ratio (J774.A1 [18]): 2.7
Ratio (J774.A1 [19]): 8.8
Drug uptake (J774.A1 [23]): 47.7 mM
Ratio (J774.A1 [24]): 11.5
Compound: N=C(N)NCCC[C@@H](NC(=O)[C@@H](CS)NC(=O)[C@@H](Cc1ccc(O)cc1)NC(=O)[C@@H](Cc1c[nH]c2ccccc12)NC(=O)[C@@H](CCCNC(=N)N)NC(=O)[C@H](N)Cc1c[nH]c2ccccc12)C(=O)O
Activity (Salmonella typhimurium [1]): 1.3%
Activity (Salmonella typhimurium [2]): 45.2%
Activity (Salmonella typhimurium [3]): 16.5%
Activity (Salmonella typhimurium [4]): 28.4%
Activity [5]: 18%
viability at 100 µM [6]: 58.9%
Activity (J774.A1 [7]): 4.3%
viability at 50 µM [8]: 94.2%
viability at 100 µM [9]: 94.4%
viability at 150 µM [10]: 87.9%
fold change (FC) (Salmonella typhimurium [20]): < 50
Activity (Salmonella typhimurium [21]): Dose-dependent effect
Activity (Salmonella typhimurium [22]): 45%
